{
  "source": "ChEMBL document CHEMBL1146183",
  "about": "“Replacement of the N-terminal tyrosine residue in opioid peptides with 3-(2,6-dimethyl-4-carbamoylphenyl)propanoic acid (Dcp) results in novel opioid antagonists” (J Med Chem, 2006)",
  "key": {"[1]": {"biological_target": "Delta-type opioid receptor (Rattus norvegicus, UniProt P33533)", "sequence (P33533 whole entry)": "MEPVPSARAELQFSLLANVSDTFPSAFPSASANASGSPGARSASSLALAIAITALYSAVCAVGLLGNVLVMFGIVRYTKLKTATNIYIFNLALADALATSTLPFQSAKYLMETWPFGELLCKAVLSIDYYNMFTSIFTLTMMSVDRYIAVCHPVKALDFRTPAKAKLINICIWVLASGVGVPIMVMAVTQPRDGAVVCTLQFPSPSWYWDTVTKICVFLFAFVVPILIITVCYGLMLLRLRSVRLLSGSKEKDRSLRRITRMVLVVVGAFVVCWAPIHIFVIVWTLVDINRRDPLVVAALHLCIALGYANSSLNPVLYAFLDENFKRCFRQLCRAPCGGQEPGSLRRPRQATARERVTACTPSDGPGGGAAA", "test": "Displacement of [3H]DSLET from delta opioid receptor in rat brain membrane", "type": "cell membranes"}, "[2]": {"biological_target": "Kappa-type opioid receptor (Cavia porcellus, UniProt P41144)", "sequence (P41144 whole entry)": "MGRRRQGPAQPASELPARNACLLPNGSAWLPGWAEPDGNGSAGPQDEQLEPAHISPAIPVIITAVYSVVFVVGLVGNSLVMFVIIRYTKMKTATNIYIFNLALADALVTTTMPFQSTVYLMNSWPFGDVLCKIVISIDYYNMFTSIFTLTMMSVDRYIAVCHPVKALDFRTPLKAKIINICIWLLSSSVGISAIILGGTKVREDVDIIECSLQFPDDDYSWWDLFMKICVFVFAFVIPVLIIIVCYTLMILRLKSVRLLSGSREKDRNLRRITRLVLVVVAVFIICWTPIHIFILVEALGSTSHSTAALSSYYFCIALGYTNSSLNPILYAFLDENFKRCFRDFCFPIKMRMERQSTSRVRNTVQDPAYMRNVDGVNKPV", "test": "Displacement of [3H]U-69593 from kappa opioid receptor in guinea pig brain membrane", "type": "cell membranes"}, "Mu-type opioid receptor": {"biological_target": "Mu-type opioid receptor (Rattus norvegicus, UniProt P33535)", "sequence (P33535 whole entry)": "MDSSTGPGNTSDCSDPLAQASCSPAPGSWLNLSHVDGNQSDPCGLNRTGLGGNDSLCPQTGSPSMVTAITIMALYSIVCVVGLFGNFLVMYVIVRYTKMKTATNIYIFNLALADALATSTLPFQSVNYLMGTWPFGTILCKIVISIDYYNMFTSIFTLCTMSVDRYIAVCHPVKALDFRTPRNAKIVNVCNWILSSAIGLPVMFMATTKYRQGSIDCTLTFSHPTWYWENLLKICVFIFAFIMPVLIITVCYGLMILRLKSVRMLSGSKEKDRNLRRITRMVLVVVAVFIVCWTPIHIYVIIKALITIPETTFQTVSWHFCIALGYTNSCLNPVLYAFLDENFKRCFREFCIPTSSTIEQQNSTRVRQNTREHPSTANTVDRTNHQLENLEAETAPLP", "test": "Displacement of [3H]DAMGO from mu opioid receptor in rat brain membrane", "type": "cell membranes"}, "[3]": {"test": "Selectivity for rat mu opioid receptor over guinea pig kappa opioid receptor"}, "[4]": {"biological_target": "Kappa-type opioid receptor (Cavia porcellus) (UniProt P41144)", "sequence (P41144 whole entry)": "as the sequence (P41144 whole entry) above", "test": "Activity at kappa opioid receptor assessed as antagonizing effect against U50,488 by GPI assay", "type": "functional", "procedure,_shortened": "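Antagonism of the κ agonist U50,488 measured in guinea pig ileum (GPI) preparation; Ke determined, reported as mean of three to six determinations.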"}, "[5]": {"test": "Ratio of Ke for guinea pig mu opioid receptor to Ke for mouse delta opioid receptor"}, "[6]": {"biological_target": "Mu-type opioid receptor (Cavia porcellus) (UniProt P97266)", "sequence (P97266 whole entry)": "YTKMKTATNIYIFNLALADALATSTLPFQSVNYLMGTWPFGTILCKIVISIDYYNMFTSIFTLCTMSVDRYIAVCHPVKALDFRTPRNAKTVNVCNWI", "test": "Activity at mu opioid receptor assessed as antagonizing effect against TAPP by GPI assay", "type": "functional", "procedure,_shortened": "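Antagonism of the µ agonist TAPP measured in guinea pig ileum (GPI) preparation; Ke determined, reported as mean of three to six determinations.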"}, "[7]": {"biological_target": "Opioid receptor (mu and kappa) (Cavia porcellus) (UniProt P41144+P97266)", "sequence (P41144 whole entry, looked up)": "as the sequence (P41144 whole entry) above", "sequence (P97266 whole entry, looked up)": "as the sequence (P97266 whole entry) above", "test": "Ratio of Ke for mu opioid receptor to Ke for kappa opioid receptor", "type": "protein assay"}, "[8]": {"biological_target": "Delta-type opioid receptor (Mus musculus) (UniProt P32300)", "sequence (P32300 whole entry)": "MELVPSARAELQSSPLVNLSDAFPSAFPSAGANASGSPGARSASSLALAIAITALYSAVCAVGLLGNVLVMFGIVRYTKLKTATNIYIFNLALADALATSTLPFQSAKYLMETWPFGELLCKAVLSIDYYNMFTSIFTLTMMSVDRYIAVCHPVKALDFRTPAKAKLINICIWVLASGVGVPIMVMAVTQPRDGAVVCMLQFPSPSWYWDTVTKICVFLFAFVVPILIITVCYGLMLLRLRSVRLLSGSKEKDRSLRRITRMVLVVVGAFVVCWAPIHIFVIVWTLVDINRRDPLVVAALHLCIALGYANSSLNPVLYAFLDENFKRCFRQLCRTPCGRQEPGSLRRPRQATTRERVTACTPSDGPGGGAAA", "test": "Activity at delta opioid receptor assessed as antagonizing effect against DPDPE by MVD assay", "type": "functional", "procedure,_shortened": "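Antagonism at δ receptors measured in mouse vas deferens (MVD) preparation; Ke determined, reported as mean of three to six determinations.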"}, "[9]": {"biological_target": "Opioid receptors; mu & delta (Rattus norvegicus) (UniProt P33533+P33535)", "sequence (P33533 whole entry, looked up)": "as the sequence (P33533 whole entry) above", "sequence (P33535 whole entry, looked up)": "as the sequence (P33535 whole entry) above", "test": "Selectivity for mu opioid receptor over delta receptor", "type": "protein assay"}},
  "data": [
    {"smiles": "CC[C@H](C)[C@H](NC(=O)[C@H](CCCNC(=N)N)NC(=O)[C@H](CCCNC(=N)N)NC(=O)[C@H](CC(C)C)NC(=O)[C@H](Cc1ccccc1)NC(=O)CNC(=O)CNC(=O)CCc1c(C)cc(C(N)=O)cc1C)C(=O)N[C@@H](CCCNC(=N)N)C(=O)N1CCC[C@H]1C(=O)N[C@@H](CCCCN)C(N)=O", "values": [
      {"measurement": "Ki", "setting": "[1]", "value": 129, "unit": "nM"},
      {"measurement": "Ki", "setting": "[2]", "value": 32, "unit": "nM"},
      {"measurement": "Ki", "setting": "Mu-type opioid receptor", "value": 44.9, "unit": "nM"}
    ]},
    {"smiles": "Cc1cc(C(N)=O)cc(C)c1CCC(=O)NC1CSSCC(C(N)=O)NC(=O)[C@H](Cc2ccc([N+](=O)[O-])cc2)NC(=O)CNC1=O", "note": "(stereo in doubt)", "values": [
      {"measurement": "Ratio Ki", "setting": "[3]", "value": 345},
      {"measurement": "Ke", "setting": "[4]", "value": 74.1, "unit": "nM"},
      {"measurement": "Ratio Ke", "setting": "[5]", "value": 45},
      {"measurement": "Ki", "setting": "[1]", "value": 25.8, "unit": "nM"},
      {"measurement": "Ke", "setting": "[6]", "value": 3.92, "unit": "nM"},
      {"measurement": "Ratio Ke", "setting": "[7]", "value": 19},
      {"measurement": "Ke", "setting": "[8]", "value": 176, "unit": "nM"},
      {"measurement": "Ki", "setting": "[2]", "value": 980, "unit": "nM"},
      {"measurement": "Ki", "setting": "Mu-type opioid receptor", "value": 2.84, "unit": "nM"},
      {"measurement": "Ratio Ki", "setting": "[9]", "value": 9}
    ]},
    {"smiles": "Cc1cc(O)cc(C)c1CCC(=O)NC1CSSCC(C(N)=O)NC(=O)[C@H](Cc2ccc([N+](=O)[O-])cc2)NC(=O)CNC1=O", "note": "(stereo in doubt)", "values": [
      {"measurement": "Ratio Ki", "setting": "[3]", "value": 62},
      {"measurement": "Ke", "setting": "[4]", "value": 22.6, "unit": "nM"},
      {"measurement": "Ratio Ke", "setting": "[5]", "value": 17},
      {"measurement": "Ki", "setting": "[1]", "value": 11.6, "unit": "nM"},
      {"measurement": "Ke", "setting": "[6]", "value": 3.68, "unit": "nM"},
      {"measurement": "Ratio Ke", "setting": "[7]", "value": 6},
      {"measurement": "Ke", "setting": "[8]", "value": 63.3, "unit": "nM"},
      {"measurement": "Ki", "setting": "[2]", "value": 299, "unit": "nM"},
      {"measurement": "Ki", "setting": "Mu-type opioid receptor", "value": 4.79, "unit": "nM"},
      {"measurement": "Ratio Ki", "setting": "[9]", "value": 2}
    ]}
  ]
}
